According to ChEMBL document CHEMBL2176962, “Repositioning HIV-1 integrase inhibitors for cancer therapeutics: 1,6-naphthyridine-7-carboxamide as a promising scaffold with drug-like properties” (J Med Chem, 2012):
Activity calls are given as the source filed them. No cut-off for these calls is given here.

How the values were obtained:
MDA-MB-435 [1] = test: Cytotoxicity against human MDA-MB-435 cells incubated for 72 hrs by MTT assay; type: functional, cell-based; details: MDA-MB-435, 72 h
Outline: (§1)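 Cells were kept in DMEM (MDA-MB-435, MCF7, LNCaP) or RPMI (HT29, HCT116) with 10% heat-inactivated FBS and 2 mM L-glutamine, subconfluent and in exponential growth. They were seeded, allowed to adhere overnight, then exposed continuously to compound (10 mM DMSO stock) for 72 h. MTT was added to 0.3 mg/mL final for 3–4 h at 37 °C, formazan was dissolved in DMSO, and absorbance was read at 570 nm. Runs were in triplicate; IC50 came from log concentration versus percent cell kill.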

[2] = biological target: Proto-oncogene tyrosine-protein kinase Src (Homo sapiens) (UniProt P12931); test: Inhibition of SRC at 10 uM incubated for 60 mins using poly(Glu,Tyr)4:1 substrate and 10 uM ATP by ELISA
Proto-oncogene tyrosine-protein kinase Src (Homo sapiens), sequence (P12931 2-536 limits assumed): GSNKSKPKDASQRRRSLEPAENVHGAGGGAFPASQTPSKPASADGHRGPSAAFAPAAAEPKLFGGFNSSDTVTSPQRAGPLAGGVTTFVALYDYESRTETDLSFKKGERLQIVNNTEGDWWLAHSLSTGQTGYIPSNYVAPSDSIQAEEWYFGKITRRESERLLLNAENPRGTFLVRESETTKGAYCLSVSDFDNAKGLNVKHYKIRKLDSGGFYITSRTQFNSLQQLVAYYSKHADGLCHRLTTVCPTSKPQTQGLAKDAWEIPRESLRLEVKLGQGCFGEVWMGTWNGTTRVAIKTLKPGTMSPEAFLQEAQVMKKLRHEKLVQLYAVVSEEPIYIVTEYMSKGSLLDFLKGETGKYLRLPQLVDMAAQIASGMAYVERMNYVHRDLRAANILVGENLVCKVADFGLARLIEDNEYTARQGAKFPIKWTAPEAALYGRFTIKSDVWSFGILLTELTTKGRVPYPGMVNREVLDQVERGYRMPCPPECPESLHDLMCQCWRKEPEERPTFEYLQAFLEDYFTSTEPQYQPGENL
Outline: (§2)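 ELISA with Poly(Glu,Tyr)4:1 (20 μg/mL) precoated as substrate and 10 μM ATP, in 50 mM HEPES pH 7.4, 20 mM MgCl2, 0.1 mM MnCl2, 0.2 mM Na3VO4, 1 mM DTT. Compound was tested at 10 μM, in duplicate. Kinase reaction ran 60 min at 37 °C. Phosphotyrosine was detected with PY99 and HRP anti-mouse IgG, developed with o-phenylenediamine/H2O2, stopped with H2SO4 and read at 492 nm. Inhibition = [1 − A492 treated/A492 control] × 100%. References: lapatinib (ErbB2) and PP2 (Src), each at 10 μM.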

[3] = biological target: Vascular endothelial growth factor receptor 2 (Homo sapiens) (UniProt P35968); details: at 10 µM
Vascular endothelial growth factor receptor 2 (Homo sapiens), sequence (P35968 whole entry): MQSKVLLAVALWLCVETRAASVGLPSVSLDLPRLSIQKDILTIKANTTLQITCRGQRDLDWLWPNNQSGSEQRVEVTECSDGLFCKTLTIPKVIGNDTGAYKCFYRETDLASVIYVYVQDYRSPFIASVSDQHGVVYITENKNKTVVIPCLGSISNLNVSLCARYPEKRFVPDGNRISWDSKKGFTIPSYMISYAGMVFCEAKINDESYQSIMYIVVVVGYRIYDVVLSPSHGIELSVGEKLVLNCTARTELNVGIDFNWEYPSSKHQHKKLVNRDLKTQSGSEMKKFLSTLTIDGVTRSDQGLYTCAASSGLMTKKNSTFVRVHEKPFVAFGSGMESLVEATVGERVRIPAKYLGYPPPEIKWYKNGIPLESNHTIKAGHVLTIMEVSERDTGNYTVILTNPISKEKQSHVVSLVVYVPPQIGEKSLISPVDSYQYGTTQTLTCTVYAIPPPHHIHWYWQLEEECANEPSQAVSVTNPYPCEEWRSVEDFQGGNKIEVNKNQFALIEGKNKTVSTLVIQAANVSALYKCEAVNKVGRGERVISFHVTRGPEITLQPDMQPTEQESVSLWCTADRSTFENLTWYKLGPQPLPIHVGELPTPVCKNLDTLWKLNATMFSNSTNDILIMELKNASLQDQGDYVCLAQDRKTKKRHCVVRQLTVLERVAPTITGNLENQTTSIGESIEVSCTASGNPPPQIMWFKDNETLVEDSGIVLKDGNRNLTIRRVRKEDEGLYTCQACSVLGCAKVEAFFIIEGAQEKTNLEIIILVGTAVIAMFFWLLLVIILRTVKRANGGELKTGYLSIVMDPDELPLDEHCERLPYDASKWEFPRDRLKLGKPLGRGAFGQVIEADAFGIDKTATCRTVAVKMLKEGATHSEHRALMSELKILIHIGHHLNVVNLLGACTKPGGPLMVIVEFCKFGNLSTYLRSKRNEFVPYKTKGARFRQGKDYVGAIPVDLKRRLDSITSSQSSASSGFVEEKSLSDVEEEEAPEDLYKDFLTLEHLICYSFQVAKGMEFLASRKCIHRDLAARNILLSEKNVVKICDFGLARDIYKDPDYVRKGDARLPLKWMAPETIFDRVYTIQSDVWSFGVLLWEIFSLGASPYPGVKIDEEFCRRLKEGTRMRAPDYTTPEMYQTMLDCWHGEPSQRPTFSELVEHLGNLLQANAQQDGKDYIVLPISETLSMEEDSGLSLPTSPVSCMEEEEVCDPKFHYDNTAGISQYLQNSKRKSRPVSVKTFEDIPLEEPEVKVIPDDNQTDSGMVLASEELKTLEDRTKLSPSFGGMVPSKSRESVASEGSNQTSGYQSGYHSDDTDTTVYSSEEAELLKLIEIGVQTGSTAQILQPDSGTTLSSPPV

SK-BR-3 = test: Cytotoxicity against human SKBR3 cells incubated for 72 hrs by MTT assay; type: functional, cell-based; details: SK-BR-3, 72 h
[4] = biological target: Receptor tyrosine-protein kinase erbB-2 (Homo sapiens) (UniProt P04626); test: Inhibition of ErbB2 at 10 uM incubated for 60 mins using poly(Glu,Tyr)4:1 substrate and 10 uM ATP by ELISA; outline: as §2
Receptor tyrosine-protein kinase erbB-2 (Homo sapiens), sequence (P04626 whole entry): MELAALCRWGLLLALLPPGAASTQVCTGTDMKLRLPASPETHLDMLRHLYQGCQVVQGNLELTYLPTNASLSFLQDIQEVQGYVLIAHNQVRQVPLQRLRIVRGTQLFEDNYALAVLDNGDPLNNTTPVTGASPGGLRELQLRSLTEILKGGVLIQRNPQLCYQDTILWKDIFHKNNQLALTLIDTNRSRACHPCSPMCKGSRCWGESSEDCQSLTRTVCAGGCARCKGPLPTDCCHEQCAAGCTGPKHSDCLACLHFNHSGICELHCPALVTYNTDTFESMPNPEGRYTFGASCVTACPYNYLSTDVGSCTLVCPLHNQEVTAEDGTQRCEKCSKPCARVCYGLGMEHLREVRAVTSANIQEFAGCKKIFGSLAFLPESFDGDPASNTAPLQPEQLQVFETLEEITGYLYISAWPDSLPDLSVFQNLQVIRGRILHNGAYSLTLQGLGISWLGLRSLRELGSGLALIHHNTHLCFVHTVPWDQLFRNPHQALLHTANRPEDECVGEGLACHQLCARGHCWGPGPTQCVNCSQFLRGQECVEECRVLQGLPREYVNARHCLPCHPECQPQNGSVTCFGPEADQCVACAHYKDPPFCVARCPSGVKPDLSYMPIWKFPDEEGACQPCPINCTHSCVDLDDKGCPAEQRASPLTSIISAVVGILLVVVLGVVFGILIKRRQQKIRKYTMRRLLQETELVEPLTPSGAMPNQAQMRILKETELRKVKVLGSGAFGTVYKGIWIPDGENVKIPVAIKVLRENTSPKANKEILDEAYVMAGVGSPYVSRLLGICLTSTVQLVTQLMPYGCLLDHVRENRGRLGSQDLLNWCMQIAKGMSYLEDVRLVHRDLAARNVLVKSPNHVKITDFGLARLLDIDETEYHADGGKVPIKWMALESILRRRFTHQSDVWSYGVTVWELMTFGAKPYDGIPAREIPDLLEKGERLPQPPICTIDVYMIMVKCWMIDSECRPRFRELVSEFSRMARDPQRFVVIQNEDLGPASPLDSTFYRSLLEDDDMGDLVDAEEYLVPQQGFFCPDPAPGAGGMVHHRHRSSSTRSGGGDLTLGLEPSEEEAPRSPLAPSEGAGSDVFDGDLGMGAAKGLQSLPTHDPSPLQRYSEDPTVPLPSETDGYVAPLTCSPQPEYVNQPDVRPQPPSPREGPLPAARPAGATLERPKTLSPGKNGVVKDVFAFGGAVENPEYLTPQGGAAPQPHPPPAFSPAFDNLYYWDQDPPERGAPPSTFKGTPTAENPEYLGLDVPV

HEY = test: Cytotoxicity against human HEY cells incubated for 72 hrs by MTT assay; type: functional, cell-based
[5] = biological target: Insulin-like growth factor 1 receptor (Homo sapiens) (UniProt P08069); test: Inhibition of IGF1R at 10 uM in presence of ATP at Km level by kinase profiler method
Insulin-like growth factor 1 receptor (Homo sapiens), sequence (P08069 31-736 limits assumed): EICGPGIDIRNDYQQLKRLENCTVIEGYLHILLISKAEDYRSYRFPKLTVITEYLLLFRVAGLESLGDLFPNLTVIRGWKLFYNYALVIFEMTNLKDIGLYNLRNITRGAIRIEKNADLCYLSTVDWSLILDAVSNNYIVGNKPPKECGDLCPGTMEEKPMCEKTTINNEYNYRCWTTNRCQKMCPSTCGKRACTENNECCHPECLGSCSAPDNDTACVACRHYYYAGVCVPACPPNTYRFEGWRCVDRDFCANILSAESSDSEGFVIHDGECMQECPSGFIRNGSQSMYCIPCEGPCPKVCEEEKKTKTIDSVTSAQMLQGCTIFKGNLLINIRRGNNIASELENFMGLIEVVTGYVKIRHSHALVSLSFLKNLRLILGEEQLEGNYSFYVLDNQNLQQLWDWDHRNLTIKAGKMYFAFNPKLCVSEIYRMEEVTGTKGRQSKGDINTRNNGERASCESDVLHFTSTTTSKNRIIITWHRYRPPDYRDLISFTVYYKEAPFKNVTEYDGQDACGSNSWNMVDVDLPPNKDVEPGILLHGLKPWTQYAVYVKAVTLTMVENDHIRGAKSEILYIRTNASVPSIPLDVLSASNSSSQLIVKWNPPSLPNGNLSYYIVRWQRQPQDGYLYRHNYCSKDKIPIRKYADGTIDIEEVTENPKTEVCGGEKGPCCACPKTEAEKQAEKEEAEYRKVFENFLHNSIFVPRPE
Insulin-like growth factor 1 receptor (Homo sapiens), sequence (P08069 741-1367 limits assumed): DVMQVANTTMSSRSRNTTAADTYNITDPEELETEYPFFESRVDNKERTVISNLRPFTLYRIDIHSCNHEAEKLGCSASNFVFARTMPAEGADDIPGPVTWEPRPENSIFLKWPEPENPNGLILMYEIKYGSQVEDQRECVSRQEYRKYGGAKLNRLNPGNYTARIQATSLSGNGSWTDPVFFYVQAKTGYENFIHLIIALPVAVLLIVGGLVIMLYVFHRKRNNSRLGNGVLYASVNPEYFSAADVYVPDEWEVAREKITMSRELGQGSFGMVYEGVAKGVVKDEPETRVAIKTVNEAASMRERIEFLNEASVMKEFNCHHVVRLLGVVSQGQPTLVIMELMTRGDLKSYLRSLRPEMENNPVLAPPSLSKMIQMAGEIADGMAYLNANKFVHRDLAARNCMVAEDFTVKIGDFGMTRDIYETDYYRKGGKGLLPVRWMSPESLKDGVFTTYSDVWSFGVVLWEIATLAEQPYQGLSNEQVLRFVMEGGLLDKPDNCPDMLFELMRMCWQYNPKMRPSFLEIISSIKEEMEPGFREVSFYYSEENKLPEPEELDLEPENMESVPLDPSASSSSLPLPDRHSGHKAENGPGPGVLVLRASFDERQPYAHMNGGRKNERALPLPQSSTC

[6] = biological target: T1, Aurora kinase A (Homo sapiens) (UniProt O14965); test: Inhibition of Aurora A kinase at 10 uM in presence of ATP at Km level by kinase profiler method
T1 sequence (whole entry): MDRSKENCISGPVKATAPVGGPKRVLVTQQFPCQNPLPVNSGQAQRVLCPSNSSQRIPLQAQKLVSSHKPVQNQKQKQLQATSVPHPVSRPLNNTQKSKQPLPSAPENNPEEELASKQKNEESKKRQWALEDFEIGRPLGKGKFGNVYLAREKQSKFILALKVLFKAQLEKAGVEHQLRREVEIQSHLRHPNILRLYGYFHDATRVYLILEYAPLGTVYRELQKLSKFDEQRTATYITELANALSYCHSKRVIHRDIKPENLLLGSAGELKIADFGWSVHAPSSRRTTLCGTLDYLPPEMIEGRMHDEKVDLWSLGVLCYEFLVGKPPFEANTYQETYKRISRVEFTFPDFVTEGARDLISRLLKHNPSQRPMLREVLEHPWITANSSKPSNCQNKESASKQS

[7] = biological target: Tyrosine-protein kinase Lck (Homo sapiens) (UniProt P06239); test: Inhibition of LCK at 10 uM in presence of ATP at Km level by kinase profiler method
Tyrosine-protein kinase Lck (Homo sapiens), sequence (P06239 2-509 limits assumed): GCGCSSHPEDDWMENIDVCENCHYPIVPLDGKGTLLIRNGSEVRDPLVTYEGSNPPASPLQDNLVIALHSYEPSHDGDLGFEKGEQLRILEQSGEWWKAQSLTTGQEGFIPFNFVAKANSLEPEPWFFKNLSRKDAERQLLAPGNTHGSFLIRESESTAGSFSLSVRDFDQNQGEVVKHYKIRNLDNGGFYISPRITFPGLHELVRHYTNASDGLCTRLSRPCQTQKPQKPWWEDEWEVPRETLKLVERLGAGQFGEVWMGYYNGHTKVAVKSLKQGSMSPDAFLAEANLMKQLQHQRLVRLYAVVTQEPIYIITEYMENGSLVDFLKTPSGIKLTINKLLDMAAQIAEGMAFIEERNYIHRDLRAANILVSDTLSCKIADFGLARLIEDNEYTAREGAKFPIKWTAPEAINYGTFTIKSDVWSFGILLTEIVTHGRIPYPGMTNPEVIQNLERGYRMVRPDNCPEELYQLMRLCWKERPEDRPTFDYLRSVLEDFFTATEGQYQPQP

HCT-116 [8] = test: Cytotoxicity against p53 expressing human HCT116 cells incubated for 72 hrs by MTT assay; type: functional, cell-based; details: HCT-116, 72 h; outline: as §1
[9] = test system: Tyrosine-protein kinase ABL1 (Homo sapiens), P00519 [T315I]; test: Inhibition of Abl T315I mutant at 10 uM in presence of ATP at Km level by kinase profiler method
[10] = biological target: Fibroblast growth factor receptor 1 (Homo sapiens) (UniProt P11362); test: Inhibition of FGFR1 at 10 uM in presence of ATP at Km level by kinase profiler method
MCF7 = test: Cytotoxicity against human MCF7 cells incubated for 72 hrs by MTT assay; type: functional, cell-based; details: MCF7, 72 h; outline: as §1
MDA-MB-435 [11] = test: Inhibition of colony formation in human MDA-MB-435 cells at 10 uM treated continuously for 7 days by crystal violet staining based colony formation assay; type: functional, cell-based
Outline: (§3)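 MDA-MB-435 cells (500 per well) were adhered overnight and treated with compound at 10 μM, or across a dose range. The methods describe a 24 h treatment, then PBS washing and 7–10 days regrowth; the figure legend describes continuous 7-day treatment. Colonies were fixed and stained with 2% crystal violet containing 1% glutaraldehyde, then imaged.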

HCT-116 [12] = test: Cytotoxicity against p53 deficient human HCT116 cells incubated for 72 hrs by MTT assay; type: functional, cell-based; details: HCT-116, 72 h; outline: as §1
LNCaP = test: Cytotoxicity against human LNCAP cells incubated for 72 hrs by MTT assay; type: functional, cell-based; outline: as §1
HT-29 = test: Cytotoxicity against human HT-29 cells incubated for 72 hrs by MTT assay; type: functional, cell-based; details: HT-29, 72 h; outline: as §1
[13] = biological target: Angiopoietin-1 receptor (Homo sapiens) (UniProt Q02763); test: Inhibition of TIE2 at 10 uM in presence of ATP at Km level by kinase profiler method
[14] = biological target: Hepatocyte growth factor receptor (Homo sapiens) (UniProt P08581); test: Inhibition of MET at 10 uM in presence of ATP at Km level by kinase profiler method
[15] = biological target: Vascular endothelial growth factor receptor 2 (Homo sapiens) (UniProt P35968); test: Inhibition of KDR at 10 uM in presence of ATP at Km level by kinase profiler method
MDA-MB-435 [16] = test: Induction of cell cycle arrest in human in human MDA-MB-435 cells assessed as accumulation at G0/G1 phase at 2 times cytotoxic IC50 level after 12 to 48 hrs by propidium iodide staining based flow cytometry; type: functional
MDA-MB-435 [17] = test: Inhibition of colony formation in human MDA-MB-435 cells treated continuously for 7 days by crystal violet staining based colony formation assay; type: functional, cell-based; outline: as §3
[18] = biological target: T2, Human immunodeficiency virus type 1 integrase (Human immunodeficiency virus 1, UniProt Q7ZJM1); test: Inhibition of HIV1 integrase 3'-processing activity using [32P]-labeled linear oligonucleotide substrate
[19] = biological target: T2, Human immunodeficiency virus type 1 integrase; test: Inhibition of HIV1 integrase strand transfer activity using [32P]-labeled linear oligonucleotide substrate
MDA-MB-435 [20] = test: Induction of cell cycle arrest in human in human MDA-MB-435 cells assessed as accumulation at G0/G1 phase at 2 times cytotoxic IC50 level after 12 hrs by propidium iodide staining based flow cytometry; type: functional
MDA-MB-435 [21] = test: Induction of cell cycle arrest in human in human MDA-MB-435 cells assessed as accumulation at G0/G1 phase at 2 times cytotoxic IC50 level after 48 hrs by propidium iodide staining based flow cytometry (reference value: 36%); type: functional

Row | inhibition [2] [%] | inhibition [3] [%] | inhibition [4] [%] | inhibition [5] | inhibition [10] | SMILES | IC50 (MDA-MB-435 [1]) [µM] | IC50 (SK-BR-3) [µM] | IC50 (HEY) [µM] | IC50 (HCT-116 [8]) [µM] | IC50 (MCF7) [µM] | inhibition (MDA-MB-435 [11]) | IC50 (HCT-116 [12]) [µM] | IC50 (LNCaP) [µM] | IC50 (HT-29) [µM] | other results
1 | 90 | 41 | 13 | Active | Active | N[C@H]1CC[C@H](Nc2c(C(=O)NCc3ccc(Cl)cc3Cl)nc(Br)c3cccnc23)CC1 | 5.8 | 6 | 5 | 6 | – | – | – | – | – | inhibition [6]: Active; inhibition [7]: Active; inhibition [9]: Active
2 | 18 | 0 | – | – | – | NCCCCCCNc1c(C(=O)NCc2ccc(F)cc2)nc(Br)c2cccnc12 | 6 | 3 | – | 7 | 2 | Active | > 10 | 8 | 5 | –
3 | 70 | 34 | 0 | Active | Active | N[C@H]1CC[C@H](Nc2c(C(=O)NCc3ccc(Cl)cc3)nc(Br)c3cccnc23)CC1 | 1 | 2 | 1 | 4 | – | – | – | – | – | inhibition [6]: Active; inhibition [7]: Active; inhibition [9]: Active
4 | 76 | 2 | 0 | Active | Active | COc1ccc(CNC(=O)c2nc(Br)c3cccnc3c2N[C@H]2CC[C@H](N)CC2)cc1 | 5 | 5 | 4 | 3 | – | – | – | – | – | inhibition [13]: Active; inhibition [14]: Active; inhibition [15]: Active
5 | 13 | – | 7 | – | – | N[C@H]1CC[C@H](Nc2c(C(=O)NCc3ccc(F)cc3)nc(Br)c3cccnc23)CC1 | 6 | 2 | – | 7 | 2 | Active | 4 | 5 | < 1 | Activity (MDA-MB-435 [16]): Active; inhibition (MDA-MB-435 [17]): Dose-dependent effect
6 | – | – | – | – | – | NCCCNc1c(C(=O)NCc2ccc(F)cc2)nc(Br)c2cccnc12 | 5 | – | – | > 20 | 6 | Active | 18 | – | – | IC50 [18]: > 100 µM; IC50 [19]: > 100 µM; Activity (MDA-MB-435 [20]): Active; Activity (MDA-MB-435 [21]): 61%
7 | 9 | 0 | 1 | – | – | O=C(NCc1ccc(F)cc1)c1nc(Br)c2cccnc2c1NC1CCNCC1 | 7 | 1 | – | 9.2 | 3 | Active | 6 | 6 | 4 | –
